pIC50: −log10 of the molar value. Active and inactive are the calls of the source. The calls are words filed in the database; no cut-off is given here.
Assays:
[1] = tested on: MOLT-4; test: Induction of apoptosis in human MOLT-4 cells assessed as necrotic cells at 20 uM measured after 24 hrs by AnnexinV-FITC/PI staining based flowcytometry method (reference value: 0.51%); type: functional
Outline: (§1)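 Cells exposed to 20 μM compound for 24 h, washed with cold PBS, and stained with Annexin V-FITC and propidium iodide for 15 min at room temperature. Viable, early apoptotic, late apoptotic and necrotic populations quantified by flow cytometry.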

[2] = tested on: MRC5; test: Cytotoxicity against human MRC5 cells assessed as inhibition of cell viability measured after 48 hrs by MTT assay; type: cell-based; settings: MRC5, 48 h
Outline: (§2)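 MTT assay in MRC-5 cells seeded at 2×10^6 cells/mL. Compound given in 1% FBS EMEM for 48 h at 37 °C in CO2. MTT solution then added for 3 h at 37 °C. Medium removed and formazan dissolved in DMSO.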

[3] = Half life in Sprague-Dawley rat at 3 mg/kg, po measured for 24 hrs by LC-MS/MS analysis; type: ADME, organism-based; settings: in vivo
Outline: (§3)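 Sprague-Dawley rats dosed orally at 1 or 3 mg/kg, three animals per group. Blood sampled at 0.25, 0.5, 1, 2, 4, 8 and 24 h post-dose. Plasma separated by centrifugation, extracted and quantified by LC-MS/MS. PK parameters (Cmax, AUClast, Tmax, t1/2) derived by non-compartmental software.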

[4] = biological target: T1, Phosphatidylinositol 4,5-bisphosphate 3-kinase catalytic subunit delta isoform (Homo sapiens) (UniProt O00329); test: Inhibition of PI3Kdelta in human MOLT-4 cells assessed as inhibition of AKT phosphorylation at Ser473 residue at 1 to 5 uM measured after 3 hrs by western blot assay; type: cell-based; settings: dose 1-5 µM
T1 sequence (whole entry): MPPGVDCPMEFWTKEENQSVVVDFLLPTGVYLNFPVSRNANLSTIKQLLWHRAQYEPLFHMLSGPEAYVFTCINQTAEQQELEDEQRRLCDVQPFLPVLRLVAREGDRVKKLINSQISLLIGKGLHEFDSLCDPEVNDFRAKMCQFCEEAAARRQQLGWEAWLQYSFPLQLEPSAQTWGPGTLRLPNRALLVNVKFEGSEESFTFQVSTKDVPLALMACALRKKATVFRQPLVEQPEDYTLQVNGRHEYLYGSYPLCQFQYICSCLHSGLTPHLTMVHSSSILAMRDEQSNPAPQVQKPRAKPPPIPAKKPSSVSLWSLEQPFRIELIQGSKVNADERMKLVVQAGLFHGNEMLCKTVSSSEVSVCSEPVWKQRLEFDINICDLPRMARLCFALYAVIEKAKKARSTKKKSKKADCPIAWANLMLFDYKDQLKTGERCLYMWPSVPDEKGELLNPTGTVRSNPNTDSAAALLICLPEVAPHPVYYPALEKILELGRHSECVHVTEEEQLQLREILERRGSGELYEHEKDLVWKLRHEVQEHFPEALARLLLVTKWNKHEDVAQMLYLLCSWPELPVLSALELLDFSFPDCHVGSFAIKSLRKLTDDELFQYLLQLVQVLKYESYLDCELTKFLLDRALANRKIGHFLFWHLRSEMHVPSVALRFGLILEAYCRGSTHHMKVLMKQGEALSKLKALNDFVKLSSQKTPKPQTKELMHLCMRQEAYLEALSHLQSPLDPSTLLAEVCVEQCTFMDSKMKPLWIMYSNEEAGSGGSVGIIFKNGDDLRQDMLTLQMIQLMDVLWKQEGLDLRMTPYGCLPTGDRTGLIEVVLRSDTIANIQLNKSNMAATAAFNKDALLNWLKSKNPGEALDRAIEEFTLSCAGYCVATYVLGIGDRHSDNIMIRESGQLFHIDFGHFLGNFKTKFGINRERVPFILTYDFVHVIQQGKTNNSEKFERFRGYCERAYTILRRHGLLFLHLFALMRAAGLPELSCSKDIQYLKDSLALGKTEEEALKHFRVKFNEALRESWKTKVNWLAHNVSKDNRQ
Outline: (§4)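 Treatment lasted 3 h: SUDHL-5 at 1 μM, MOLT-4 at 5 μM. Cells washed twice in cold PBS and lysed. Proteins resolved on 10–12% SDS-PAGE and blotted to PVDF. Probed for p-AKT S473, p-AKT T308, p-S6 and p-4E-BP1, with β-actin as loading control.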

[5] = tested on: MOLT-4; test: Induction of apoptosis in human MOLT-4 cells assessed as viable cells at 20 uM measured after 24 hrs by AnnexinV-FITC/PI staining based flowcytometry method (reference value: 95.3%); type: functional; settings: read-out: Activity; outline: as §1
[6] = tested on: SU-DHL-5; test: Antiproliferative activity against human SU-DHL-5 cells assessed as cell viability at 10 uM by CellTiter-Glo luminescent cell viability assay (reference value: 100%); type: functional; settings: read-out: Activity
[7] = tested on: MOLT-4; test: Induction of apoptosis in human MOLT-4 cells assessed as early apoptotic cells at 20 uM measured after 24 hrs by AnnexinV-FITC/PI staining based flowcytometry method (reference value: 2.04%); type: functional; outline: as §1
[8] = Toxicity in Balb/c nude mouse xenografted with human MOLT-4 cells assessed as changes in body weight at 10 mg/kg, po administered via gavage qd for 57 days; type: organism-based; settings: in vivo, 1368 h, dose 10 mg/kg/day, time 57 day
Outline: (§5)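 MOLT-4 cells (2×10^6 in 0.1 mL D-PBS) implanted subcutaneously on the back of BALB/c-nude mice. Once tumours grew, mice were dosed daily by oral gavage at 10 mg/kg for 57 consecutive days. Tumours measured by caliper, with volume = ½ × […]. Body weight was tracked over the same period.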

[9] = tested on: MOLT-4; test: Antitumour activity against human MOLT-4 cells xenografted in Balb/c nude mouse assessed as inhibition of tumour growth at 10 mg/kg, po administered via gavage qd for 57 days; type: functional; settings: dose 10.0 mg/kg/day, time 57.0 day; outline: as §5
[10] = tested on: SU-DHL10; test: Induction of apoptosis in human SU-DHL-10 cells assessed as late apoptotic cells at 20 uM measured after 24 hrs by AnnexinV-FITC/PI staining based flowcytometry method (reference value: 3.48%); type: functional; outline: as §1
[11] = AUC (last) in Sprague-Dawley rat at 3 mg/kg, po measured for 24 hrs by LC-MS/MS analysis; type: ADME, organism-based; set-up: route oral, time 24 hrs, dose 3 mg/kg; settings: in vivo; outline: as §3
[12] = biological target: T1, Phosphatidylinositol 4,5-bisphosphate 3-kinase catalytic subunit delta isoform (Homo sapiens); test: Inhibition of PI3Kdelta in human MOLT-4 cells assessed as inhibition of AKT phosphorylation at Thr308 residue at 1 to 5 uM measured after 3 hrs by western blot assay; type: cell-based; settings: dose 1-5 µM; outline: as §4
[13] = biological target: T1, Phosphatidylinositol 4,5-bisphosphate 3-kinase catalytic subunit delta isoform (Homo sapiens); test: Inhibition of PI3Kdelta in human SU-DHL-5 cells assessed as inhibition of AKT phosphorylation at Ser473 residue at 1 to 5 uM measured after 3 hrs by western blot assay; type: cell-based; settings: dose 1-5 µM; outline: as §4
[14] = tested on: SU-DHL10; test: Induction of apoptosis in human SU-DHL-10 cells assessed as viable cells at 20 uM measured after 24 hrs by AnnexinV-FITC/PI staining based flowcytometry method (reference value: 90%); type: functional; settings: read-out: Activity; outline: as §1
[15] = tested on: MOLT-4; test: Induction of apoptosis in human MOLT-4 cells assessed as late apoptotic cells at 20 uM measured after 24 hrs by AnnexinV-FITC/PI staining based flowcytometry method (reference value: 2.17%); type: functional; outline: as §1
[16] = Cmax in Sprague-Dawley rat at 3 mg/kg, po measured for 24 hrs by LC-MS/MS analysis; type: ADME, organism-based; set-up: route oral, time 24 hrs, dose 3 mg/kg; settings: in vivo; outline: as §3
[17] = tested on: MOLT-4; test: Antiproliferative activity against human MOLT-4 cells assessed as cell viability at 20 uM by CellTiter-Glo luminescent cell viability assay (reference value: 100%); type: functional; settings: read-out: Activity
[18] = tested on: SU-DHL10; test: Induction of apoptosis in human SU-DHL-10 cells assessed as early apoptotic cells at 20 uM measured after 24 hrs by AnnexinV-FITC/PI staining based flowcytometry method (reference value: 6.32%); type: functional; outline: as §1
[19] = tested on: SU-DHL10; test: Induction of apoptosis in human SU-DHL-10 cells assessed as necrotic cells at 20 uM measured after 24 hrs by AnnexinV-FITC/PI staining based flowcytometry method (reference value: 0.2%); type: functional; outline: as §1
[20] = Tmax in Sprague-Dawley rat at 3 mg/kg, po measured for 24 hrs by LC-MS/MS analysis; type: ADME, organism-based; settings: in vivo; outline: as §3
[21] = biological target: T1, Phosphatidylinositol 4,5-bisphosphate 3-kinase catalytic subunit delta isoform (Homo sapiens); test: Inhibition of PI3Kdelta in human SU-DHL-5 cells assessed as inhibition of AKT phosphorylation at Thr308 residue at 1 to 5 uM measured after 3 hrs by western blot assay; type: cell-based; settings: dose 1-5 µM; outline: as §4
[22] = Cytotoxicity against human MRC5 cells assessed as inhibition of cell viability at 20 uM measured after 48 hrs by MTT assay; type: cell-based; settings: read-out: INH; outline: as §2

CC[C@H](Nc1ncnc2[nH]cnc12)c1nc2cccc(F)c2c(=O)n1-c1ccccc1 [IDELALISIB]
Activity [1]: 2.34%
pIC50 [2]: < 4.00
half-life [3]: 2.7 h
inhibition [4]: Active
viability at 20 µM [5]: 56.5%
viability at 10 µM [6]: 41.3%
Activity [7]: 19.2%
Activity [8]: Non-Toxic
inhibition [9]: Active
Activity [10]: 30.4%
AUC(0-t) at 24 h [11]: 202 ng·h/mL
inhibition [12]: Active
inhibition [13]: Active
viability at 20 µM [14]: 12.2%
Activity [15]: 22%
Cmax [16]: 53 ng/mL
viability at 20 µM [17]: 74.6%
Activity [18]: 55.7%
Activity [19]: 1.7%
Tmax [20]: 0.5 h
inhibition [21]: Active
cytotoxicity at 48 h, 20 µM [22]: 18.4%
